Tests used:
[1] = folding enthalpy; higher = less favourable; fluorescence melt of hairpins on a sequencing array, two-state fit; conditions: sodium 0.088 M
Method in brief: (§1)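 Melting temperature and folding enthalpy were obtained by bootstrapped two-state fitting. Fits used Cy3 fluorescence of library hairpins with annealed Cy3 and quencher oligos on a sequenced MiSeq flow cell, imaged in 50 mM Na-HEPES pH 8.0, 25 mM NaCl in 2.5 °C steps up to 60 °C and normalised to pre-quench Cy3 and control constructs. Four replicates were combined by inverse-variance weighting, and fitted temperatures were raised by 9.35 °C to match UV melts.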

[2] = melting temperature; fluorescence melt of hairpins on a sequencing array, two-state fit, raised by 9.35 °C to match UV melts; conditions: sodium 0.088 M
Method in brief: as §1

GATCGTATATACGATC ((((((....))))))
folding enthalpy [1]: -35.1 kcal/mol
Tm [2]: 56.6 °C

GGGCGCGAAAGCGTACCC ((((((....)))..)))
folding enthalpy [1]: -13.1 kcal/mol
Tm [2]: 56.3 °C

GCTTCCGAAAGGACAGC ((((((....))).)))
folding enthalpy [1]: -24.4 kcal/mol
Tm [2]: 47.8 °C

GCTAATGCGAAAGCAAGC (((..(((....))))))
folding enthalpy [1]: -16.4 kcal/mol
Tm [2]: 36.1 °C

GTAAGCCCGAAAGGGTAC (((..(((....))))))
folding enthalpy [1]: -10.6 kcal/mol
Tm [2]: 28.1 °C

GCATGGGGAAACTCATGC (((((.(....).)))))
folding enthalpy [1]: -40.3 kcal/mol
Tm [2]: 51.9 °C

GCGCGGCGAAAGCTGGGC ((.(.((....)).).))
folding enthalpy [1]: -32.4 kcal/mol
Tm [2]: 67.2 °C

GGGAGCCGAAAGGCCCCC (((.(((....))).)))
folding enthalpy [1]: -21.3 kcal/mol
Tm [2]: 65.9 °C

GTTTACGGAAACGTAGAC ((.((((....)))).))
folding enthalpy [1]: -24.7 kcal/mol
Tm [2]: 40.3 °C

GATCACACAGGTGATC ((((((....))))))
folding enthalpy [1]: -44.3 kcal/mol
Tm [2]: 54.5 °C

GTCGTGGAAACACGAC ((((((....))))))
folding enthalpy [1]: -35.4 kcal/mol
Tm [2]: 68.5 °C

GAGATACGAAAGTACCTC (((.(((....))).)))
folding enthalpy [1]: -31.3 kcal/mol
Tm [2]: 41.5 °C

GTCTACGAAAGTATTGAC ((((((....)))..)))
folding enthalpy [1]: -19.5 kcal/mol
Tm [2]: 30.2 °C

GATCACCGTGGTGATC ((((((....))))))
folding enthalpy [1]: -29.5 kcal/mol
Tm [2]: 66.3 °C

GTGTGCGAAAGCAGGCAC ((((((....)))..)))
folding enthalpy [1]: -15.8 kcal/mol
Tm [2]: 44.8 °C

GCCTTGCGAAAGCAGGC (((.(((....))))))
folding enthalpy [1]: -24 kcal/mol
Tm [2]: 66.7 °C

GGGCTTCCGAAAGGACCC (((..(((....))))))
folding enthalpy [1]: -23.4 kcal/mol
Tm [2]: 39.9 °C

GCCCTCGAAAGAGCCGGC ((((((....)))..)))
folding enthalpy [1]: -18.4 kcal/mol
Tm [2]: 40.4 °C

GCTATCGAAAGATCGAGC ((((((....)))..)))
folding enthalpy [1]: -10.1 kcal/mol
Tm [2]: 29.7 °C

GTCAGACGAAAGTCCGAC (((.(((....))).)))
folding enthalpy [1]: -26.5 kcal/mol
Tm [2]: 48.6 °C

GATGGCGCGAAAGCGATC (((..(((....))))))
folding enthalpy [1]: -11 kcal/mol
Tm [2]: 31.6 °C

CGACCCGGAAACGGTTCG (((.(((....))).)))
folding enthalpy [1]: -39.8 kcal/mol
Tm [2]: 48.6 °C

GACTCGGGAAACTGGGTC (((.(.(....).).)))
folding enthalpy [1]: -29.9 kcal/mol
Tm [2]: 38 °C

GCCATGGGAAACCACGGC (((.(((....))).)))
folding enthalpy [1]: -36.5 kcal/mol
Tm [2]: 47.7 °C

GATCGCTCTCGCGATC ((((((....))))))
folding enthalpy [1]: -34.2 kcal/mol
Tm [2]: 67.6 °C

GTGCGCCGAAAGGCCAC (((.(((....))))))
folding enthalpy [1]: -21.3 kcal/mol
Tm [2]: 58.6 °C

GACGCACGAAAGTGTGTC (((.(((....))).)))
folding enthalpy [1]: -45.6 kcal/mol
Tm [2]: 61.8 °C

GTCTCTGGAAACGGAGAC (((((.(....).)))))
folding enthalpy [1]: -34.7 kcal/mol
Tm [2]: 50.8 °C

GTCCAGGGAAACCCAGAC (((..((....))..)))
folding enthalpy [1]: -17.4 kcal/mol
Tm [2]: 31.4 °C

GTCCCTGGAAACAAGGAC ((((.((....)).))))
folding enthalpy [1]: -20 kcal/mol
Tm [2]: 34.7 °C

GGTGACCGAAAGGTAACC (((.(((....))).)))
folding enthalpy [1]: -41.1 kcal/mol
Tm [2]: 57.1 °C

GGTTAAGGAAACCTAACC (((((.(....).)))))
folding enthalpy [1]: -25 kcal/mol
Tm [2]: 35.2 °C

GGGGTAGGAAACTGCTCC ((.(.((....)).).))
folding enthalpy [1]: -29.9 kcal/mol
Tm [2]: 35.9 °C

GTGGACGGAAACGTCTAC ((.((((....)))).))
folding enthalpy [1]: -24.9 kcal/mol
Tm [2]: 52.2 °C

GGGACCCGAAAGGGACCC (((.(((....))).)))
folding enthalpy [1]: -31.1 kcal/mol
Tm [2]: 67 °C

GAGTGCGAAAGCAGACTC ((((((....)))..)))
folding enthalpy [1]: -18.2 kcal/mol
Tm [2]: 44.4 °C

GCAATACGAAAGTAATGC (((.(((....))).)))
folding enthalpy [1]: -37.4 kcal/mol
Tm [2]: 47.4 °C

GATCAGTGCACTGATC ((((((....))))))
folding enthalpy [1]: -58.7 kcal/mol
Tm [2]: 56.3 °C

GTCGCCGAAAGGCTCGAC ((((((....)))..)))
folding enthalpy [1]: -13.2 kcal/mol
Tm [2]: 39.1 °C

GATCGCCCTTGCGATC ((((((....))))))
folding enthalpy [1]: -29.8 kcal/mol
Tm [2]: 66.9 °C

GGACTCGAAAGAGTGTCC ((((((....)))..)))
folding enthalpy [1]: -16.9 kcal/mol
Tm [2]: 40.7 °C

GATCGTTCTCACGATC ((((((....))))))
folding enthalpy [1]: -40.8 kcal/mol
Tm [2]: 54.8 °C

GAGTCACCGAAAGGTCTC (((..(((....))))))
folding enthalpy [1]: -12.6 kcal/mol
Tm [2]: 28.1 °C

GGGCCCGGAAACGGACCC (((.(((....))).)))
folding enthalpy [1]: -39.3 kcal/mol
Tm [2]: 58.8 °C

GTGTTCGGAAACGAATGC (..((((....))))..)
folding enthalpy [1]: -24.9 kcal/mol
Tm [2]: 42.1 °C

GGTAACGCGAAAGCGACC (((..(((....))))))
folding enthalpy [1]: -14.1 kcal/mol
Tm [2]: 40.9 °C

GATCCGATCGCGGATC ((((((....))))))
folding enthalpy [1]: -37.9 kcal/mol
Tm [2]: 56 °C

GCAGGCGAAAGCCTATGC ((((((....)))..)))
folding enthalpy [1]: -13.9 kcal/mol
Tm [2]: 47.6 °C

GTATCCGAAAGGAATAC ((((((....))).)))
folding enthalpy [1]: -23.2 kcal/mol
Tm [2]: 40.4 °C

GCTTAGCGAAAGCTAGGC ((.((((....)))).))
folding enthalpy [1]: -28.3 kcal/mol
Tm [2]: 60.4 °C

GCCGACGAAAGTCTAGGC ((((((....)))..)))
folding enthalpy [1]: -34.1 kcal/mol
Tm [2]: 52.7 °C

GATCGCTCGCGCGATC ((((((....))))))
folding enthalpy [1]: -31.7 kcal/mol
Tm [2]: 67.4 °C

GTGCTCACGAAAGTGCAC (((..(((....))))))
folding enthalpy [1]: -19.9 kcal/mol
Tm [2]: 48.3 °C

GGAATCGAAAGATGTCC ((((((....))).)))
folding enthalpy [1]: -15.6 kcal/mol
Tm [2]: 32.5 °C

GATCTTGAATAAGATC ((((((....))))))
folding enthalpy [1]: -31.9 kcal/mol
Tm [2]: 49.3 °C

GGTCTTGGAAACGAGATC (.(((.(....).))).)
folding enthalpy [1]: -17.8 kcal/mol
Tm [2]: 30.7 °C

GGTAGATCGAAAGATACC (((..(((....))))))
folding enthalpy [1]: -19 kcal/mol
Tm [2]: 33.1 °C

GGGAAGGGAAACTTTCCC (((((.(....).)))))
folding enthalpy [1]: -26 kcal/mol
Tm [2]: 45.5 °C

GTTATCGAAAGATTAAC ((((((....))).)))
folding enthalpy [1]: -15.1 kcal/mol
Tm [2]: 29.5 °C

GAGGGGCGAAAGCCTCTC (((.(((....))).)))
folding enthalpy [1]: -23.3 kcal/mol
Tm [2]: 58 °C

GACCGGGGAAACCCGACC (..((((....))))..)
folding enthalpy [1]: -11.4 kcal/mol
Tm [2]: 30 °C

GTAGGAGAAATCCTAC ((((((....))))))
folding enthalpy [1]: -26.7 kcal/mol
Tm [2]: 47.3 °C

GAGCGCGAAAGCGAACTC ((((((....)))..)))
folding enthalpy [1]: -15.2 kcal/mol
Tm [2]: 49 °C

GACTTCGGAAACGAAGTC (((((((....)))))))
folding enthalpy [1]: -38.6 kcal/mol
Tm [2]: 66.3 °C

GACGTTGGAAACAACACC (..((((....))))..)
folding enthalpy [1]: -9.55 kcal/mol
Tm [2]: 25.2 °C

GCGGCACTCCGC ((((....))))
folding enthalpy [1]: -25.8 kcal/mol
Tm [2]: 57.5 °C

GACTCCGAAAGGAGGGTC ((((((....)))..)))
folding enthalpy [1]: -17 kcal/mol
Tm [2]: 50.8 °C

GGGTGCGAAAGCATCCC ((((((....))).)))
folding enthalpy [1]: -18.5 kcal/mol
Tm [2]: 65.2 °C

GCATTGCGAAAGCACAGC ((..(((....)))..))
folding enthalpy [1]: -15.2 kcal/mol
Tm [2]: 35.4 °C

GAAGTGCGAAAGCAGTTC (((.(((....))).)))
folding enthalpy [1]: -33.5 kcal/mol
Tm [2]: 57.5 °C

GCATTTGCGAAAGCATGC (((..(((....))))))
folding enthalpy [1]: -17.9 kcal/mol
Tm [2]: 44.9 °C

GATCCACTATTGGATC ((((((....))))))
folding enthalpy [1]: -40.9 kcal/mol
Tm [2]: 49.8 °C

GATCGACGAAAGTCTATC (((.(((....))).)))
folding enthalpy [1]: -26.8 kcal/mol
Tm [2]: 37.1 °C

GATCGATCGCTCGATC ((((((....))))))
folding enthalpy [1]: -37.3 kcal/mol
Tm [2]: 52.4 °C

GGAAACCGAAAGGTATCC (((.(((....))).)))
folding enthalpy [1]: -22.7 kcal/mol
Tm [2]: 48.4 °C

GCCCTGGGAAACCGGGGC ((((.((....)).))))
folding enthalpy [1]: -43.1 kcal/mol
Tm [2]: 66.2 °C

GATACAGGAAACTGTATC (((((((....)))))))
folding enthalpy [1]: -42.9 kcal/mol
Tm [2]: 54 °C

GCCGCCCGAAAGGGGGC (((.(((....))))))
folding enthalpy [1]: -18 kcal/mol
Tm [2]: 68.7 °C

GATCTCCGCCGAGATC ((((((....))))))
folding enthalpy [1]: -49.6 kcal/mol
Tm [2]: 50.9 °C

GCGCTGCGAAAGCACTGC ((..(((....)))..))
folding enthalpy [1]: -16.8 kcal/mol
Tm [2]: 41 °C

GCTCTAGAAATAGAGC ((((((....))))))
folding enthalpy [1]: -34.1 kcal/mol
Tm [2]: 50.9 °C

GGAGACGGAAACGCCTCC ((((.((....)).))))
folding enthalpy [1]: -48.4 kcal/mol
Tm [2]: 51.4 °C

GCAGTGGGAAACCACCGC ((.((((....)))).))
folding enthalpy [1]: -23.4 kcal/mol
Tm [2]: 48.8 °C

GCGTCACAACGC ((((....))))
folding enthalpy [1]: -27.2 kcal/mol
Tm [2]: 55.2 °C

GCGGTGGGAAACTACCGC (((((.(....).)))))
folding enthalpy [1]: -37.5 kcal/mol
Tm [2]: 60.5 °C

GCGATCGTCGC ((((...))))
folding enthalpy [1]: -20.2 kcal/mol
Tm [2]: 45.9 °C

GATCATTGCAATGATC ((((((....))))))
folding enthalpy [1]: -44.8 kcal/mol
Tm [2]: 52.3 °C

GTGTGCGAAAGCAACAC ((((((....))).)))
folding enthalpy [1]: -30.1 kcal/mol
Tm [2]: 61.3 °C

GTACACGAAAGTGAGTAC ((((((....)))..)))
folding enthalpy [1]: -15.6 kcal/mol
Tm [2]: 36.5 °C

GTCTGCGAAAGCAATGAC ((((((....)))..)))
folding enthalpy [1]: -16.8 kcal/mol
Tm [2]: 39.3 °C

GATCGAACATTCGATC ((((((....))))))
folding enthalpy [1]: -38.5 kcal/mol
Tm [2]: 50.7 °C

GATCGATGCTTCGATC ((((((....))))))
folding enthalpy [1]: -41.9 kcal/mol
Tm [2]: 54.9 °C

Source: the array DNA melting data of Ke et al. (doi:10.1101/2024.01.08.574731)
